Activity calls are given as the source filed them. The calls are words filed in the database; no cut-off is given here.
Assays:
[1] = test system: Respiratory syncytial virus; assay: Antiviral activity against RSV infected in human cervix carcinoma cells assessed as inhibition of virus-induced cytopathic effect at 0.32 to 100 uM; format: functional, organism-based
In short: (§1)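 Confluent cell cultures were infected with 100 CCID50 of virus in the presence of test compound at 100, 40, 8, 1.6 and 0.32 μM. Cytopathic effect was scored once it was complete in untreated infected controls.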

Coxsackievirus B4 [2] = assay: Antiviral activity against Coxsackievirus B4 infected in human cervix carcinoma cells assessed as inhibition of virus-induced cytopathic effect at 0.32 to 100 uM; format: functional, organism-based; in short: as §1
L1210 [3] = assay: Cytostatic activity against mouse L1210 cells after 2 days by coulter counter analysis; format: functional, cell-based; conditions: L1210, 48 h
In short: (§2)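 300,000–500,000 cells/ml mixed 1:1 with compound dilutions and incubated at 37 °C for 2 days (L1210) or 3 days (CEM, HeLa). Cell number counted with a Coulter counter; HeLa trypsinized before counting.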

CCRF-CEM = assay: Cytostatic activity against human CEM cells after 3 days by coulter counter analysis; format: functional, cell-based; conditions: 72 h; in short: as §2
HeLa [4] = assay: Cytostatic activity against human HeLa cells after 3 days by coulter counter analysis; format: functional, cell-based; conditions: 72 h; in short: as §2
HCT-116 = assay: Cytostatic activity against human HCT116 cells after 72 hrs by MTT assay; format: functional, cell-based; conditions: HCT-116, 72 h
In short: (§3)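 Monolayers in DMEM with 10% FBS, 2 mM L-glutamine and penicillin/streptomycin, 37 °C, 5% CO2. Seeded at 1–3 × 10^4 cells/ml, then compound added in tenfold dilutions (10⁻⁸–10⁻⁴ M) for 72 h. MTT read at 570 nm; percent growth taken against time-zero and untreated controls. IC50 by linear regression; quadruplicate, at least two experiments.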

MCF7 [5] = assay: Cytostatic activity against human MCF7 cells after 72 hrs by MTT assay; format: functional, cell-based; conditions: MCF7, 72 h; in short: as §3
NCI-H460 [6] = assay: Cytostatic activity against human NCI-H460 cells after 72 hrs by MTT assay; format: functional, cell-based; conditions: NCI-H460, 72 h; in short: as §3
HaCaT [7] = assay: Cytostatic activity against human HaCaT cells after 72 hrs by MTT assay; format: ADME, cell-based; in short: as §3
Human alphaherpesvirus 1 = assay: Antiviral activity against HSV1 KOS infected in human lung fibroblast assessed as inhibition of virus-induced cytopathic effect at 0.32 to 100 uM; format: functional, organism-based; in short: as §1
Human alphaherpesvirus 2 = assay: Antiviral activity against HSV2 G infected in human lung fibroblast assessed as inhibition of virus-induced cytopathic effect at 0.32 to 100 uM; format: functional, organism-based; conditions: strain G; in short: as §1
Vaccinia virus = assay: Antiviral activity against Vaccinia virus infected in human lung fibroblast assessed as inhibition of virus-induced cytopathic effect at 0.32 to 100 uM; format: functional, organism-based; conditions: Orthopoxvirus vaccinia
[8] = test system: Vesicular stomatitis virus; assay: Antiviral activity against VSV infected in human lung fibroblast assessed as inhibition of virus-induced cytopathic effect at 0.32 to 100 uM; format: functional, organism-based
Human respirovirus 3 = assay: Antiviral activity against Parainfluenza virus 3 infected in african green monkey Vero cells assessed as inhibition of virus-induced cytopathic effect at 0.32 to 100 uM; format: functional, organism-based; in short: as §1
[9] = test system: Mammalian orthoreovirus 1; assay: Antiviral activity against Reovirus-1 infected in african green monkey Vero cells assessed as inhibition of virus-induced cytopathic effect at 0.32 to 100 uM; format: functional, organism-based; in short: as §1
Sindbis virus = assay: Antiviral activity against Sindbis virus infected in african green monkey Vero cells assessed as inhibition of virus-induced cytopathic effect at 0.32 to 100 uM; format: functional, organism-based; in short: as §1
Coxsackievirus B4 [10] = assay: Antiviral activity against Coxsackievirus B4 infected in african green monkey Vero cells assessed as inhibition of virus-induced cytopathic effect at 0.32 to 100 uM; format: functional, organism-based; in short: as §1
Punta Toro virus = assay: Antiviral activity against Punta Toro virus infected in african green monkey Vero cells assessed as inhibition of virus-induced cytopathic effect at 0.32 to 100 uM; format: functional, organism-based; in short: as §1
[11] = test system: Vesicular stomatitis virus; assay: Antiviral activity against Vesicular stomatitis virus infected in human cervix carcinoma cells assessed as inhibition of virus-induced cytopathic effect at 0.32 to 100 uM; format: functional, organism-based
In short: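 Confluent human cervix carcinoma (HeLa) cultures received 100 CCID50 of VSV together with the compound at 100, 40, 8, 1.6 or 0.32 μM. Cytopathicity was read at the point of full CPE in infected, untreated control wells.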

Felid alphaherpesvirus 1 = assay: Antiviral activity against Feline herpesvirus infected in feline CRFK cells assessed as inhibition of virus-induced cytopathic effect at 0.32 to 100 uM; format: functional, organism-based; in short: as §1
Feline coronavirus = assay: Antiviral activity against Feline coronavirus infected in feline CRFK cells assessed as inhibition of virus-induced cytopathic effect at 0.32 to 100 uM; format: functional, organism-based; in short: as §1
Influenza A virus [12] = assay: Antiviral activity against Influenza A virus H1N1 infected in MDCK cells assessed as inhibition of virus-induced cytopathic effect at 0.32 to 100 uM; format: functional, organism-based
In short: (§4)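 Confluent MDCK monolayers were infected in the presence of the compound at 100, 40, 8, 1.6 and 0.32 μM. Viral cytopathicity was scored once it was complete in untreated infected control cultures.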

Influenza A virus [13] = assay: Antiviral activity against Influenza A virus H3N2 infected in MDCK cells assessed as inhibition of virus-induced cytopathic effect at 0.32 to 100 uM; format: functional, organism-based; in short: as §4
Influenza B virus = assay: Antiviral activity against Influenza B virus infected in MDCK cells assessed as inhibition of virus-induced cytopathic effect at 0.32 to 100 uM; format: functional, organism-based; in short: as §4
[14] = test system: Human immunodeficiency virus 1; assay: Antiviral activity against HIV1 3B infected in human CEM cells assessed as inhibition of virus-induced CEM giant cell formation at 0.32 to 100 uM after 4 days; format: functional, organism-based; conditions: CCRF-CEM
In short: (§5)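 CEM cells (~3 × 10^5 cells/cm³) exposed to 100 CCID50/ml of virus and seeded into wells holding compound dilutions. Incubated 4 days at 37 °C, then giant cell formation examined microscopically.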

[15] = test system: Human immunodeficiency virus 2; assay: Antiviral activity against HIV2 ROD infected in human CEM cells assessed as inhibition of virus-induced CEM giant cell formation at 0.32 to 100 uM after 4 days; format: functional, organism-based; conditions: ISOLATE ROD, CCRF-CEM; in short: as §5
[16] = test system: Radical scavenging activity; assay: Antioxidant activity assessed as DPPH free radical scavenging activity at 100 uM after 20 mins by spectrophotometric analysis; format: functional
In short: (§6)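 0.05 mM DPPH in absolute ethanol mixed with an equal volume of compound in DMSO (final 100 μM). Shaken and left 20 or 60 min, then absorbance read at 517 nm and percent activity calculated. Three replicates, averaged.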

[17] = test system: Radical scavenging activity; assay: Antioxidant activity assessed as DPPH free radical scavenging activity at 100 uM after 60 mins by spectrophotometric analysis; format: functional; in short: as §6
[18] = Antioxidant activity assessed as inhibition of AAPH-induced linoleic acid lipid peroxidation by measuring conjugated diene hydroperoxide level; format: functional; set-up: concentration or dose not given beside the values; conditions: dose or concentration not given here
In short: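 Linoleic acid sodium salt (10 μL of 16 mM) in 0.05 M phosphate buffer pH 7.4 at 37 °C. Oxidation started under air with 50 μL of 40 mM AAPH. Conjugated diene hydroperoxide formation followed as absorbance rise at 234 nm; control contains the same DMSO level. At least triplicate.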

Glycine max = assay: Inhibition of soybean LOX assessed as conversion of sodium linoleate to 13- hydroperoxylinoleic acid at 100 uM
[19] = Inhibition of soybean LOX assessed as conversion of sodium linoleate to 13- hydroperoxylinoleic acid; set-up: species or system Glycine max
L1210 [20] = assay: Selectivity ratio of IC50 for human HaCaT cells to IC50 for mouse L1210 cells
HaCaT [21] = assay: Selectivity ratio of IC50 for human HaCaT cells to IC50 for human CEM cells
HeLa [22] = assay: Selectivity ratio of IC50 for human HaCaT cells to IC50 for human HeLa cells
HaCaT [23] = assay: Selectivity ratio of IC50 for human HaCaT cells to IC50 for human HCT116 cells
NCI-H460 [24] = assay: Selectivity ratio of IC50 for human HaCaT cells to IC50 for human NCI-H460 cells
MCF7 [25] = assay: Selectivity ratio of IC50 for human HaCaT cells to IC50 for human MCF7 cells

SMILES	inhibition [1]	inhibition (Coxsackievirus B4 [2])	IC50 (L1210 [3]) [µM]	IC50 (CCRF-CEM) [µM]	IC50 (HCT-116) [µM]	IC50 (MCF7 [5]) [µM]	IC50 (NCI-H460 [6]) [µM]	IC50 (HaCaT [7]) [µM]	inhibition (Human alphaherpesvirus 1)	inhibition (Human alphaherpesvirus 2)	inhibition (Vaccinia virus)	inhibition [8]	inhibition (Human respirovirus 3)	inhibition [9]	inhibition (Sindbis virus)	inhibition (Coxsackievirus B4 [10])	inhibition (Punta Toro virus)	inhibition [11]	inhibition (Felid alphaherpesvirus 1)	inhibition (Feline coronavirus)	other results
CC(C(=O)NNC(=O)NC(c1ccccc1)c1ccccc1)c1cccc(Cc2ccccc2)c1 (centres undefined)	inactive	inactive	19	15	8	5	4	11	inactive	inactive	inactive	inactive	inactive	inactive	inactive	inactive	inactive	inactive	inactive	inactive	IC50 (HeLa [4]): 5 µM; inhibition (Influenza A virus [12]): inactive; inhibition (Influenza A virus [13]): inactive; inhibition (Influenza B virus): inactive; inhibition [14]: inactive; inhibition [15]: inactive; Activity [16]: 4%; Activity [17]: 9%; inhibition [18]: 88%; inhibition (Glycine max): 96%; IC50 [19]: 51.5 µM; Ratio IC50 (L1210 [20]): 2; Ratio IC50 (HaCaT [21]): 2; Ratio IC50 (HeLa [22]): 2; Ratio IC50 (HaCaT [23]): 2; Ratio IC50 (NCI-H460 [24]): 2; Ratio IC50 (MCF7 [25]): 2
CC(C(=O)NNC(=O)NCc1ccccc1)c1cccc(Oc2ccccc2)c1 (centres undefined)	inactive	inactive	63	72	27	17	19	46	inactive	inactive	inactive	inactive	inactive	inactive	inactive	inactive	inactive	inactive	inactive	inactive	inhibition (Influenza A virus [12]): inactive; inhibition (Influenza A virus [13]): inactive; inhibition (Influenza B virus): inactive; inhibition [14]: inactive; inhibition [15]: inactive; Activity [16]: 22%; Activity [17]: 24%; inhibition [18]: 11%; inhibition (Glycine max): 68%; IC50 [19]: 75 µM
CC(C(=O)NNC(=O)NCCc1ccccc1)c1cccc(Oc2ccccc2)c1 (centres undefined)	inactive	inactive	53	71	18	19	22	15	inactive	inactive	inactive	inactive	inactive	inactive	inactive	inactive	inactive	inactive	inactive	inactive	IC50 (HeLa [4]): 64 µM; inhibition (Influenza A virus [12]): inactive; inhibition (Influenza A virus [13]): inactive; inhibition (Influenza B virus): inactive; inhibition [14]: inactive; inhibition [15]: inactive; Activity [16]: 4%; Activity [17]: 7%; inhibition [18]: 51%; inhibition (Glycine max): 20%
CC(C(=O)NNC(=O)NCc1ccccc1)c1cccc(Cc2ccccc2)c1 (centres undefined)	inactive	inactive	31	49	24	12	28	25	inactive	inactive	inactive	inactive	inactive	inactive	inactive	inactive	inactive	inactive	inactive	inactive	IC50 (HeLa [4]): 94 µM; inhibition (Influenza A virus [12]): inactive; inhibition (Influenza A virus [13]): inactive; inhibition (Influenza B virus): inactive; inhibition [14]: inactive; inhibition [15]: inactive; Activity [16]: 3%; Activity [17]: 9%; inhibition [18]: 48%; inhibition (Glycine max): inactive
CC(C(=O)NNC(=O)NC(c1ccccc1)c1ccccc1)c1cccc(Oc2ccccc2)c1 (centres undefined)	inactive	inactive	15	11	5	7	3	10	inactive	inactive	inactive	inactive	inactive	inactive	inactive	inactive	inactive	inactive	inactive	inactive	IC50 (HeLa [4]): 5.7 µM; inhibition (Influenza A virus [12]): inactive; inhibition (Influenza A virus [13]): inactive; inhibition (Influenza B virus): inactive; inhibition [14]: inactive; inhibition [15]: inactive; Activity [16]: 2%; Activity [17]: 4%; inhibition [18]: 99%; inhibition (Glycine max): 81%; IC50 [19]: 60 µM; Ratio IC50 (L1210 [20]): 2; Ratio IC50 (HaCaT [21]): 2; Ratio IC50 (HeLa [22]): 2; Ratio IC50 (HaCaT [23]): 2; Ratio IC50 (NCI-H460 [24]): 2; Ratio IC50 (MCF7 [25]): 2

— ChEMBL document CHEMBL2010803, “Novel NSAID 1-acyl-4-cycloalkyl/arylsemicarbazides and 1-acyl-5-benzyloxy/hydroxy carbamoylcarbazides as potential anticancer agents and antioxidants” (Eur J Med Chem, 2012)
